Results taken from ChEMBL document CHEMBL1122664, “Synthesis and evaluation of 19-aza- and 19-aminoandrostenedione analogues as potential aromatase inhibitors” (J Med Chem, 1984).
“And” between values parts separate entries of the source, which are not always exact repeats. Equal entries are not always repeated.

What was measured:
Aromatase [1] = biological target: T1, Aromatase (Homo sapiens, UniProt P11511); experiment: Inhibition of 1.25 uM [1-3H]-androst-4-ene-3,17-dione binding to Cytochrome P450 19A1
T1 sequence (P11511 whole entry): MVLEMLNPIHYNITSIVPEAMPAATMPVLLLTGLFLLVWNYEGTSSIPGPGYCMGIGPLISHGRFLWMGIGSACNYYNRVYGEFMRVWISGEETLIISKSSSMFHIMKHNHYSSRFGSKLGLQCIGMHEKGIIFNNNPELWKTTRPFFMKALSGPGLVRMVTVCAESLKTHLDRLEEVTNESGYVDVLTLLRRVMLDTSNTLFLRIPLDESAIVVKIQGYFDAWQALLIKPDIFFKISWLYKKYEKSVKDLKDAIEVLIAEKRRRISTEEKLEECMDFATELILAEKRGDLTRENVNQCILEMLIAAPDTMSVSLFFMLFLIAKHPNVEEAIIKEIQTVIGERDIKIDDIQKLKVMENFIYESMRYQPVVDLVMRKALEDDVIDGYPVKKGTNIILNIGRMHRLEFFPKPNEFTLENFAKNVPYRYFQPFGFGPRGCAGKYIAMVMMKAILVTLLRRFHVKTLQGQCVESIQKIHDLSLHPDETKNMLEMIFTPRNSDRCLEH
Outline: (§1)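 Tritiated water release assay using lyophilized, twice-washed human term placental microsomes (0.1 mg protein) with [1-³H]androstenedione at 0.25 μM (5 × KM) and inhibitor at 0.25 or 1.25 μM. NADPH-generating system in 10 mM K phosphate with KCl, EDTA and DTT; 15 min at 25 °C. Stopped with CHCl₃; charcoal-treated aqueous ³H₂O counted. Triplicates; % inhibition versus concurrent controls.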

Aromatase [2] = biological target: T1, Aromatase; experiment: Inhibition of 0.25 uM [1-3H]-androst-4-ene-3,17-dione binding to Cytochrome P450 19A1; outline: as §1

Structure (SMILES) | Inhibition (Aromatase [1]) | Inhibition (Aromatase [2])
C[C@]12CCC(=O)C=C1C[C@@H](Sc1ccc(N)cc1)[C@@H]1[C@@H]2CC[C@]2(C)C(=O)CC[C@@H]12 | 83.1% | 54.8%
COC(=O)N[C@]12CCC(=O)C=C1CC[C@H]1[C@@H]3CCC(=O)[C@@]3(C)CC[C@@H]12 | < 2% | < 2%
C[C@]12CC[C@H]3[C@@H](CCC4=CC(=O)CC[C@@]43CNC(=O)C(F)(F)F)[C@@H]1CCC2=O | 11.4% | 2.5%
C[C@]12CC[C@H]3[C@@H](CCC4=CC(=O)CC[C@@]43/C=N\O)[C@@H]1CCC2=O | 4.1% | 8.6%
CC(=O)NC[C@]12CCC(=O)C=C1CC[C@@H]1[C@@H]2CC[C@]2(C)C(=O)CC[C@@H]12 | 13.2% | < 2%
C[C@]12CC[C@H]3[C@@H](CCC4=CC(=O)CC[C@@]43N)[C@@H]1CCC2=O | 19.2% and 10.9% | 9.4% and 6.9%
C[C@]12CC[C@H]3[C@@H](CCC4=CC(=O)CC[C@@]43N=C=O)[C@@H]1CCC2=O | < 2% | < 2%
C[C@]12CCC(=O)C(O)=C1CC[C@@H]1[C@@H]2CC[C@]2(C)C(=O)CC[C@@H]12 [FORMESTANE] | 81.6% | 50.1%
